Screens (PubChem BioAssay)
hERG rescue = hERG rescue from dofetilide block, primary screen, cell-based, CHO-hERG, FluxOR thallium flux, dofetilide IC70; Voltage-gated inwardly rectifying potassium channel KCNH2 (Homo sapiens), Q12809; dofetilide IC70 present; activation (rescue from dofetilide block), less the hit threshold, % at 10 µM; 310,000 tested, 0.51% active; AID 1511, 2009;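 active = activation above the mean of controls blocked by dofetilide plus 5 SD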;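 also: thallium influx through hERG after potassium depolarization seen as dye fluorescence rise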
KCNQ1 block = inhibitors of human KCNQ1 channel, primary screen, cell-based, thallium flux, high-throughput; CHO-K1 KCNQ1, FluxOR thallium flux fluorescence; active compounds read high; B-score at 10 µM; 310,000 tested, 1.3% active; Potassium voltage-gated channel subfamily KQT member 1 (Homo sapiens), P51787;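 active = compounds whose thallium flux B-score, printed positive for inhibition, exceeds three library SD while starting fluorescence stays within three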;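 also: channel opened by potassium depolarization with thallium stimulus after 20 min compound exposure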
KCNK9 block = KCNK9 potassium channel inhibitors, primary screen, HEK293 cells, thallium flux; Potassium channel subfamily K member 9 (Homo sapiens), Q9NPC2; B-score at 10 µM; AID 488922, 2010; FluxOR thallium flux fluorescence; active compounds read low; 310,000 tested, 1.2% active;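 active = ratio B-score over 3 SD below the library mean, with starting fluorescence within 5 SD of its mean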;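 also: negative B-score means less thallium flux so channel inhibition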
Kir21 inh = inhibitors of mouse Kir2.1 inward-rectifier potassium channel | B-score at 10 µM | Inward rectifier potassium channel 2 (Mus musculus), P35561 | 310,000 tested, 0.85% active | HEK293-Kir2.1, FluxOR thallium flux fluorescence; active compounds read low | AID 1672, 2009;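 active = fluorescence ratio B-score at or below minus 3 SD of library scores, with starting-brightness B-score within 2 SD, cut at about -4.2 in these data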;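 also: channel flux triggered by added potassium and thallium sulfate stimulus; B-score of peak minus minimum fluorescence over baseline after thallium stimulus; more negative B-score means stronger Kir2.1 block with less thallium influx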
Target sequence (P35561 whole entry, looked up): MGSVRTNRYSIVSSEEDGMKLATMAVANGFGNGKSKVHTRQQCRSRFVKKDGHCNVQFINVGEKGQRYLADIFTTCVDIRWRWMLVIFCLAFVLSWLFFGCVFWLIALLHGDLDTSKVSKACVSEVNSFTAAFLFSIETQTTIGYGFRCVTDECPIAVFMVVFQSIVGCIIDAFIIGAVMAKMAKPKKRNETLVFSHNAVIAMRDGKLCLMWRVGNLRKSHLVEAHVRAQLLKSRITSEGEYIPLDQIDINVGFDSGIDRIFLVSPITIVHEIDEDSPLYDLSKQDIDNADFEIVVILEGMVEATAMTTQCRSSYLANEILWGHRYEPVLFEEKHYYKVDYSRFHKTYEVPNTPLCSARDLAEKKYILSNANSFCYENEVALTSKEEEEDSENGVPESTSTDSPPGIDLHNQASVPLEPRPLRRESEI
KCNQ1 act = potentiators or activators of KCNQ1 channel, primary screen, cell-based, thallium flux, high-throughput | Potassium voltage-gated channel subfamily KQT member 1 (Homo sapiens), P51787 | CHO-K1 KCNQ1, thallium flux FluxOR fluorescence; active compounds read high | B-score at 10 µM | 310,000 tested, 0.35% active | AID 2648, 2010;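 active = fluorescence ratio B-score, a plate-corrected score, at least three library SD, with initial intensity B-score within 5 SD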
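Assay system: CHO-K1 cells stably expressing KCNQ1; Medium: assay buffer with matched DMSO; Also added: K+/Tl+ depolarizing stimulus; Dosing: single dose; Timing: dye 90 min, compound 20 min, room temperature; Measured by: kinetic FluxOR thallium fluorescence, 10-s 1-Hz baseline, 110-s post-stimulus read; Read-out: peak-minus-minimum fluorescence over initial fluorescence, negative-control normalized, B-scored.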
KCNK3 inh = human KCNK3 channel inhibitors, primary screen, CHO cells, FluxOR thallium flux, B-score; Potassium channel subfamily K member 3 (Homo sapiens), O14649; FluxOR fluorescence; active compounds read low; B-score at 10 µM; 340,000 tested, 0.84% active; AID 602410, 2012;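 active = B-score under library mean minus 4 SD, starting fluorescence ratio at most library mean plus 5 SD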;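 also: more negative B-score means stronger inhibition of thallium flux through KCNK3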
KCNK9 inh conf = KCNK9 potassium channel inhibitors, confirmation, HEK293 cells, thallium flux, duplicate; shares compounds with KCNK9 block; FluxOR thallium flux fluorescence; inhibition, % at 10 µM; 4,900 tested, 43% active; AID 492992, 2010;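 active = thallium signal inhibited by more than 5 SD of the compound-free buffer control wells, on both duplicate plates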
Kir21 sel = mouse Kir2.1 channel inhibition, confirmation, selectivity assay for KCNK9 modulator project, cell-based, HEK293, thallium flux. shares compounds with KCNK9 block. Kir2.1 cells, FluxOR thallium flux fluorescence. inhibition, % at 10 µM. 4,900 tested, 4% active;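 active = thallium signal drop more than 5 SD beyond the mean of the no-compound control wells, seen in both duplicate plates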;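 also: signal is fluorescence rise after thallium addition divided by baseline fluorescence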
KCNK9 uninduced = thallium flux in non-induced HEK293 cells, confirmation, counter-screen for KCNK9 inhibitor project, cell-based, second counter screen, non-induced KCNK9-HEK293. inhibition, % at 10 µM. AID 492997, 2010. 4,900 tested, 40% active. FluxOR thallium flux. shares compounds with KCNK9 block;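 active = thallium signal drop beyond 5 SD of the untreated control mean, on both duplicate plates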
Large screens that a line does not name were inactive (follow-up assays come after a bar, where shown). This is a sample that favours compounds with a hit; in the whole collection about 3.7% have one here.

CCCn1c(C2CCCN2c2nc(C)cs2)nc2cc(Cl)c(Cl)cc21 (stereo not drawn)	KCNK9 block -9.5 | KCNK9 inh conf inactive | Kir21 sel inactive | KCNK9 uninduced 34%
CCC(C)(C)n1nnnc1C(c1cccnc1)N1CCN(c2cccc(C(F)(F)F)c2)CC1 (stereo not drawn)	KCNK9 block -11 | KCNK9 inh conf 32% | Kir21 sel inactive | KCNK9 uninduced inactive
COCCN1C(=O)C(CC(=O)Nc2ccc(C(C)=O)cc2)SC1=Nc1ccccc1 (stereo not drawn)	none
CC1CC(=O)N(CC(=O)NCc2ccccc2)c2ccccc2S1(=O)=O (stereo not drawn)	none
CCN(C[C@H]1N[C@@](Cc2ccccc2)(C(=O)OC)[C@H]2C(=O)N(C)C(=O)[C@@H]12)C(=O)Nc1ccc(Cl)cc1	none (no result: hERG rescue, KCNQ1 block, KCNK9 block, Kir21 inh, KCNQ1 act)
c1ccc2sc(SCSc3nc4ccccc4s3)nc2c1	KCNK9 block -12.8 | KCNK9 inh conf 72.0% | Kir21 sel inactive | KCNK9 uninduced 38.5%
CCOC(=O)C1=CC[C@@H](c2cc3cc(OC)ccc3n2C)N(S(=O)(=O)c2ccc(C)cc2)[C@H]1C(=O)OCC	none (no result: hERG rescue, KCNQ1 block, KCNK9 block, Kir21 inh, KCNQ1 act)
O=C(c1ccc(Cl)c(S(=O)(=O)N2CCOCC2)c1)N(c1ccccn1)C1CCCCC1	none | KCNK9 inh conf inactive | Kir21 sel inactive | KCNK9 uninduced inactive
CCN(CC)c1ccc(/C=c2\sc3nnc(-c4ccccc4Cl)n3c2=O)cc1	hERG rescue 9.3, KCNQ1 block 7, KCNK9 block -11.2 | KCNK9 inh conf 43.5% | Kir21 sel inactive | KCNK9 uninduced inactive
NC(=O)c1ccc(NC(=O)CN2CCN(Cc3ccccc3)CC2)cc1	none
COc1ccc(-c2csc(Nc3ccccc3)[n+]2Cc2ccccc2)cc1	KCNK9 block -9.39 | KCNK9 inh conf 45.5% | Kir21 sel inactive | KCNK9 uninduced 27.0%
CC(C)c1ccc(S(=O)(=O)NCc2ccc3c(c2)OCO3)cc1	none
CN(C)CCN=Cc1c(O)n(Cc2ccccc2)c(=O)c2ccccc12	none
CCOc1ccc(NS(=O)(=O)c2c(C)nc3sc(CC)nn3c2=O)cc1	none (no result: hERG rescue, KCNQ1 block, KCNK9 block, Kir21 inh, KCNQ1 act)
CC(=O)c1cccc(NC(=O)c2ccc(N(Cc3ccccc3)S(C)(=O)=O)cc2)c1	none
CC[n+]1c(/C=C/N(C)c2ccccc2)oc2ccc(F)cc21	none
Cc1ccc(C(=O)COC(=O)c2ccccc2NC(=O)c2ccccc2)cc1[N+](=O)[O-]	KCNK9 block -9 | KCNK9 inh conf 49% | Kir21 sel inactive | KCNK9 uninduced 36%
O=C(CSc1nncc2ccccc12)N1CCOCC1	none
O=C(CCNS(=O)(=O)c1ccc(Br)cc1)N1CCN(c2ccccc2O)CC1	none
CCCOc1ccc(CNC(=O)c2ccc3c(c2)N(CC)CCS3)cc1	none | KCNK9 inh conf inactive | Kir21 sel inactive | KCNK9 uninduced inactive
C=CCn1c(O)c(N=NC(=O)c2ccccc2NS(=O)(=O)c2cccs2)c2ccccc21	none
CC1SCC(NC(=O)c2ccccc2Cl)CS1 (stereo not drawn)	none
O=C(/C=C/c1ccc(-c2ccccc2[N+](=O)[O-])o1)c1ccco1	KCNK9 block -12.4 | KCNK9 inh conf 56.0% | Kir21 sel inactive | KCNK9 uninduced 25.0%
COc1ccc(S(=O)(=O)NCC(=O)N(CC(=O)NCC2CCCO2)Cc2ccc(F)cc2)cc1 (stereo not drawn)	none
COc1ccc(S(=O)(=O)N2CCOCC2)cc1NC(=O)CCCOc1ccc(Cl)cc1C	none (no result: hERG rescue, KCNQ1 block, KCNK9 block, Kir21 inh, KCNQ1 act)
Cc1ccc(CCc2nnc(SCC(=O)Nc3cccc(Cl)c3)n2-c2ccccc2)o1	none | KCNK9 inh conf inactive | Kir21 sel inactive | KCNK9 uninduced inactive
O=C(NCCc1ccccc1F)C1CC(=O)N(c2cccc(C(F)(F)F)c2)C1 (stereo not drawn)	none (no result: hERG rescue, KCNQ1 block, KCNK9 block, Kir21 inh, KCNQ1 act)
Cc1ccc(S(=O)(=O)N2CCCCC2)cc1C(=O)N(C)CC(=O)Nc1ccc(Cl)c(C(F)(F)F)c1	none
COc1cccc(C2Oc3ccccc3C3CC(c4cccs4)=NN32)c1 (stereo not drawn)	KCNK9 block -12.3 | KCNK9 inh conf 60.5% | Kir21 sel inactive | KCNK9 uninduced inactive
CC(C)NCCCOc1ccc(C(C)(C)c2ccccc2)cc1	none
Cc1occc1C(=O)Nc1cccc(C(F)(F)F)c1	KCNK9 block -9.32 | KCNK9 inh conf 48.0% | Kir21 sel inactive | KCNK9 uninduced 24.5%
Cc1cccc(/C(N)=N/OC(=O)CCCN2C(=O)c3ccccc3C2=O)c1	none | KCNK9 inh conf inactive | Kir21 sel inactive | KCNK9 uninduced inactive
O=C(Nc1ccccc1N1CCCCC1)c1ccc(F)cc1	none
CCC(C)NC(=S)N(Cc1cc2cc(C)ccc2n2nnnc12)CC(C)(C)NC(C)C (stereo not drawn)	none
CCc1nnc(NC(=O)[C@@H](NS(=O)(=O)c2ccc3c(c2)OCCO3)C(C)C)s1	none (no result: hERG rescue, KCNQ1 block, KCNK9 block, Kir21 inh, KCNQ1 act)
CC[C@]12c3[nH]c4ccccc4c3CCN1C(=O)C(CC(=O)NCCc1ccccn1)C[C@@H]2C(=O)N1CCN(C(=O)c2ccco2)CC1 (stereo partly drawn)	none (no result: hERG rescue, KCNQ1 block, KCNK9 block, Kir21 inh, KCNQ1 act)
COCc1ccc(C(=O)N2CCCC(Nc3ccc4c(c3)OCCO4)C2)o1 (stereo not drawn)	none | KCNK9 inh conf inactive | Kir21 sel inactive | KCNK9 uninduced inactive
COc1cc(/C=C2/N=C(c3ccccc3)OC2=O)c(F)cc1OCc1ccccc1	none
COc1ccc(-c2ccc(SCC(=O)NC3CCCCC3)nn2)cc1	none
